From ChEMBL document CHEMBL4261538, “Synthesis and molecular docking studies of xanthone attached amino acids as potential antimicrobial and anti-inflammatory agents” (Medchemcomm, 2017)
≈ marks a conversion by molar mass, not a printed value.

How the values were obtained:
[1] = test system: Staphylococcus aureus; assay: Antibacterial activity against Staphylococcus aureus at 25 ug/ml incubated for 24 hrs by agar well diffusion method; type: functional; conditions: read-out: DIZ
In short: (§1)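 Bacteria grown in nutrient broth at 37 °C for 24 h, then subcultured at room temperature. Compounds dissolved in DMSO at 5 mg mL⁻¹ and 5–20 µL added to 6 mm wells, giving 25, 50, 75, 100 µg per well. Gentamicin was the positive control and DMSO the negative control. Plates held at 37 °C for 24 h, then inhibition zone diameter (mm) measured. Values are means of three determinations.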

[2] = test system: Staphylococcus aureus; assay: Antibacterial activity against Staphylococcus aureus at 50 ug/ml incubated for 24 hrs by agar well diffusion method; type: functional; conditions: read-out: DIZ; in short: as §1
[3] = test system: Staphylococcus aureus; assay: Antibacterial activity against Staphylococcus aureus at 75 ug/ml incubated for 24 hrs by agar well diffusion method; type: functional; conditions: read-out: DIZ; in short: as §1
[4] = test system: Staphylococcus aureus; assay: Antibacterial activity against Staphylococcus aureus at 100 ug/ml incubated for 24 hrs by agar well diffusion method; type: functional; conditions: read-out: DIZ; in short: as §1
[5] = test system: Bacillus subtilis; assay: Antibacterial activity against Bacillus subtilis at 25 ug/ml incubated for 24 hrs by agar well diffusion method; type: functional; conditions: read-out: DIZ; in short: as §1
[6] = test system: Bacillus subtilis; assay: Antibacterial activity against Bacillus subtilis at 50 ug/ml incubated for 24 hrs by agar well diffusion method; type: functional; conditions: read-out: DIZ; in short: as §1
[7] = test system: Bacillus subtilis; assay: Antibacterial activity against Bacillus subtilis at 75 ug/ml incubated for 24 hrs by agar well diffusion method; type: functional; conditions: read-out: DIZ; in short: as §1
[8] = test system: Bacillus subtilis; assay: Antibacterial activity against Bacillus subtilis at 100 ug/ml incubated for 24 hrs by agar well diffusion method; type: functional; conditions: read-out: DIZ; in short: as §1
[9] = test system: Escherichia coli; assay: Antibacterial activity against Escherichia coli at 25 ug/ml incubated for 24 hrs by agar well diffusion method; type: functional; conditions: read-out: DIZ; in short: as §1
[10] = test system: Escherichia coli; assay: Antibacterial activity against Escherichia coli at 50 ug/ml incubated for 24 hrs by agar well diffusion method; type: functional; conditions: read-out: DIZ; in short: as §1
[11] = test system: Escherichia coli; assay: Antibacterial activity against Escherichia coli at 75 ug/ml incubated for 24 hrs by agar well diffusion method; type: functional; conditions: read-out: DIZ; in short: as §1
[12] = test system: Escherichia coli; assay: Antibacterial activity against Escherichia coli at 100 ug/ml incubated for 24 hrs by agar well diffusion method; type: functional; conditions: read-out: DIZ; in short: as §1
[13] = test system: Klebsiella pneumoniae; assay: Antibacterial activity against Klebsiella pneumoniae at 25 ug/ml incubated for 24 hrs by agar well diffusion method; type: functional; conditions: read-out: DIZ; in short: as §1
[14] = test system: Klebsiella pneumoniae; assay: Antibacterial activity against Klebsiella pneumoniae at 50 ug/ml incubated for 24 hrs by agar well diffusion method; type: functional; conditions: read-out: DIZ; in short: as §1
[15] = test system: Klebsiella pneumoniae; assay: Antibacterial activity against Klebsiella pneumoniae at 75 ug/ml incubated for 24 hrs by agar well diffusion method; type: functional; conditions: read-out: DIZ; in short: as §1
[16] = test system: Klebsiella pneumoniae; assay: Antibacterial activity against Klebsiella pneumoniae at 100 ug/ml incubated for 24 hrs by agar well diffusion method; type: functional; conditions: read-out: DIZ; in short: as §1
[17] = test system: Aspergillus niger; assay: Antifungal activity against Aspergillus niger at 25 ug/ml incubated for 48 hrs by agar well diffusion method; type: functional; conditions: read-out: DIZ
In short: (§2)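 Compounds dissolved in DMSO at 5 mg mL⁻¹ and 5–20 µL added to 6 mm wells, giving 25, 50, 75, 100 µg per well. Bavistin was the positive control and DMSO the negative control. Plates incubated at 28 °C for 48 h, then inhibition zone diameter (mm) measured. Values are means of three determinations.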

[18] = test system: Aspergillus niger; assay: Antifungal activity against Aspergillus niger at 50 ug/ml incubated for 48 hrs by agar well diffusion method; type: functional; conditions: read-out: DIZ; in short: as §2
[19] = test system: Aspergillus niger; assay: Antifungal activity against Aspergillus niger at 75 ug/ml incubated for 48 hrs by agar well diffusion method; type: functional; conditions: read-out: DIZ; in short: as §2
[20] = test system: Aspergillus niger; assay: Antifungal activity against Aspergillus niger at 100 ug/ml incubated for 48 hrs by agar well diffusion method; type: functional; conditions: read-out: DIZ; in short: as §2
[21] = test system: Candida albicans; assay: Antifungal activity against Candida albicans at 25 ug/ml incubated for 48 hrs by agar well diffusion method; type: functional; conditions: read-out: DIZ; in short: as §2
[22] = test system: Candida albicans; assay: Antifungal activity against Candida albicans at 50 ug/ml incubated for 48 hrs by agar well diffusion method; type: functional; conditions: read-out: DIZ; in short: as §2
[23] = test system: Candida albicans; assay: Antifungal activity against Candida albicans at 75 ug/ml incubated for 48 hrs by agar well diffusion method; type: functional; conditions: read-out: DIZ; in short: as §2
[24] = test system: Candida albicans; assay: Antifungal activity against Candida albicans at 100 ug/ml incubated for 48 hrs by agar well diffusion method; type: functional; conditions: read-out: DIZ; in short: as §2
[25] = test system: Fusarium oxysporum; assay: Antifungal activity against Fusarium oxysporum at 25 ug/ml incubated for 48 hrs by agar well diffusion method; type: functional; conditions: read-out: DIZ; in short: as §2
[26] = test system: Fusarium oxysporum; assay: Antifungal activity against Fusarium oxysporum at 50 ug/ml incubated for 48 hrs by agar well diffusion method; type: functional; conditions: read-out: DIZ; in short: as §2
[27] = test system: Fusarium oxysporum; assay: Antifungal activity against Fusarium oxysporum at 75 ug/ml incubated for 48 hrs by agar well diffusion method; type: functional; conditions: read-out: DIZ; in short: as §2
[28] = test system: Fusarium oxysporum; assay: Antifungal activity against Fusarium oxysporum at 100 ug/ml incubated for 48 hrs by agar well diffusion method; type: functional; conditions: read-out: DIZ; in short: as §2
[29] = test system: Erythrocyte; assay: Anti-inflammatory activity in human RBC assessed as inhibition of hypotonic solution-induced hemolysis after 10 mins by spectrophotometric method; type: functional, cell-based
In short: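 Human blood (heparinized) washed with 0.9% saline, packed cells made into a 40% v/v stock in isotonic phosphate buffer (154 mM NaCl, 10 mM sodium phosphate, pH 7.4). Stock RBC mixed with hypotonic buffer (50 mM NaCl, 10 mM phosphate, pH 7.4) plus sample at 20–100 µg mL⁻¹.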

| Compound | zone of inhibition at 25 µg/mL [1] [mm] | zone of inhibition at 50 µg/mL [2] [mm] | zone of inhibition at 75 µg/mL [3] [mm] | zone of inhibition at 100 µg/mL [4] [mm] | zone of inhibition at 25 µg/mL [5] [mm] | zone of inhibition at 50 µg/mL [6] [mm] | zone of inhibition at 75 µg/mL [7] [mm] | zone of inhibition at 100 µg/mL [8] [mm] | zone of inhibition at 25 µg/mL [9] [mm] | zone of inhibition at 50 µg/mL [10] [mm] | zone of inhibition at 75 µg/mL [11] [mm] | zone of inhibition at 100 µg/mL [12] [mm] | zone of inhibition at 25 µg/mL [13] [mm] | zone of inhibition at 50 µg/mL [14] [mm] | zone of inhibition at 75 µg/mL [15] [mm] | zone of inhibition at 100 µg/mL [16] [mm] | zone of inhibition at 25 µg/mL [17] [mm] | zone of inhibition at 50 µg/mL [18] [mm] | zone of inhibition at 75 µg/mL [19] [mm] | zone of inhibition at 100 µg/mL [20] [mm] | further results |
| --- | --- | --- | --- | --- | --- | --- | --- | --- | --- | --- | --- | --- | --- | --- | --- | --- | --- | --- | --- | --- | --- |
| Cl.N[C@@H](CS)C(=O)Oc1ccc2c(=O)c3ccccc3oc2c1 | 20 | 29 | 35 | 39 | 19 | 26 | 31 | 34 | 19 | 28 | 34 | 39 | 15 | 23 | 30 | 37 | 19 | 27 | 32 | 37 | zone of inhibition at 25 µg/mL [21]: 17 mm; zone of inhibition at 50 µg/mL [22]: 26 mm; zone of inhibition at 75 µg/mL [23]: 35 mm; zone of inhibition at 100 µg/mL [24]: 40 mm; zone of inhibition at 25 µg/mL [25]: 20 mm; zone of inhibition at 50 µg/mL [26]: 28 mm; zone of inhibition at 75 µg/mL [27]: 33 mm; zone of inhibition at 100 µg/mL [28]: 39 mm; IC50 [29]: 30 µg/mL |
| CSCC[C@H](N)C(=O)Oc1ccc2c(=O)c3ccccc3oc2c1.Cl | 17 | 19 | 22 | 28 | 15 | 20 | 25 | 31 | 17 | 21 | 25 | 29 | 17 | 24 | 29 | 33 | 11 | 18 | 21 | 24 | zone of inhibition at 25 µg/mL [21]: 12 mm; zone of inhibition at 50 µg/mL [22]: 17 mm; zone of inhibition at 75 µg/mL [23]: 21 mm; zone of inhibition at 100 µg/mL [24]: 23 mm; zone of inhibition at 25 µg/mL [25]: 13 mm; zone of inhibition at 50 µg/mL [26]: 17 mm; zone of inhibition at 75 µg/mL [27]: 19 mm; zone of inhibition at 100 µg/mL [28]: 22 mm; IC50 [29]: 34 µg/mL |
| CSCC[C@H](NC(=O)OC(C)(C)C)C(=O)Oc1ccc2c(=O)c3ccccc3oc2c1 | 15 | 17 | 22 | 27 | 13 | 18 | 24 | 29 | 16 | 19 | 25 | 30 | 16 | 22 | 26 | 31 | 12 | 15 | 18 | 22 | zone of inhibition at 25 µg/mL [21]: 11 mm; zone of inhibition at 50 µg/mL [22]: 16 mm; zone of inhibition at 75 µg/mL [23]: 19 mm; zone of inhibition at 100 µg/mL [24]: 21 mm; zone of inhibition at 25 µg/mL [25]: 8 mm; zone of inhibition at 50 µg/mL [26]: 14 mm; zone of inhibition at 75 µg/mL [27]: 17 mm; zone of inhibition at 100 µg/mL [28]: 23 mm; IC50 [29]: 36 µg/mL (≈ 81.2 µM) |
